Entries after “also recorded” stand apart in the source; their conditions may differ. Like-named read-outs stand apart in the source and are kept apart here.
Tests used:
[1] = test system: D1-like receptor (D1 and D5); assay: [3H]SCH 23390 binding assay, rat striatal membranes; conditions: ratio of Ki values, rat brain preparation
[2] = target: human D3 receptor (Homo sapiens, UniProt P35462); format: cell-based; conditions: hD3-transfected CHOp cells, mitogenesis; for IC50: read-out: Agonist activity: IC50, mean ± SEM of 3–6 determinations
[3] = format: in vitro ADME
[4] = test system: D2-like receptor (D2, D3, and D4); assay: [3H]spiperone binding assay, rat striatal; conditions: ratio of Ki values, rat brain preparation
Summary of the method: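 The D2-like assay used [3H]spiperone at 0.2 nM on caudate-putamen membranes at 1.5 mg o.w.w./mL, in agonist-optimised Tris-HCl/KCl/MgCl2/CaCl2 buffer at pH 7.4. Nonspecific binding was set with 1 μM (+)-butaclamol, and KD was 0.4 nM. For two-site curves, the high-affinity Ki is reported. […] Values are means of 3–6 determinations.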

Sequence of human D3 receptor (P35462 whole entry): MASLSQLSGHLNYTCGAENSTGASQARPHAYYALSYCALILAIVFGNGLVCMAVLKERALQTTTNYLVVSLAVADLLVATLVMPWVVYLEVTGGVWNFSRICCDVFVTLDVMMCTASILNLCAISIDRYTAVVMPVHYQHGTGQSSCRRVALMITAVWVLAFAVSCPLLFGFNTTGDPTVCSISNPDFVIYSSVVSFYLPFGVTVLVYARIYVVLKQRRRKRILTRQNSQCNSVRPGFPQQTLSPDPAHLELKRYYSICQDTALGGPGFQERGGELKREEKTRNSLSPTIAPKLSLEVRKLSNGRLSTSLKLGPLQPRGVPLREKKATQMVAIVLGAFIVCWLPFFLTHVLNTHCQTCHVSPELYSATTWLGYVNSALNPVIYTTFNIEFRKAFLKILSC

| Compound | Selectivity D1-like/D3 [1] | % of Stimulation compared to Quinpirole as the standard agonist [2] [%] | functional activity at the human D3 receptor (agonist character) [2] | IC50 [2] [nM] | t1/2 in human liver microsomes [3] [h] | Percentage remaining of compounds in human liver microsomes ([3]; 0 h) [%] | Percentage remaining of compounds in human liver microsomes ([3]; 5 min) [%] | Percentage remaining of compounds in human liver microsomes ([3]; 10 min) [%] | Percentage remaining of compounds in human liver microsomes ([3]; 0.25 h) [%] | Percentage remaining of compounds in human liver microsomes ([3]; 0.5 h) [%] | Percentage remaining of compounds in human liver microsomes ([3]; 1 h) [%] | Selectivity D2-like/D3 [4] |
| --- | --- | --- | --- | --- | --- | --- | --- | --- | --- | --- | --- | --- |
| CCCN(CC[C@]1(O)C[C@@H](NC(=O)c2cccc(OC)c2)C1)[C@H]1CCc2nc(N)sc2C1 (relative stereo) [Compound 21, N-(cis-3-(2-(((S)-2-Amino-4,5,6,7-tetrahydrobenzo[d]thiazol-6-yl)(propyl)amino)-ethyl)-3-hydroxycyclobutyl)-3-methoxybenzamide] | 84,474 | 100 | full D3 agonists | 18 ± 2.7 | >1 | 100 | 99.7 | 98.5 | 92.5 | 83.0 | 74.1 | 12,836 |
| CCCN(CC[C@]1(O)C[C@@H](NC(=O)c2cccc(-c3noc(C)n3)c2)C1)[C@H]1CCc2nc(N)sc2C1 (relative stereo) [Compound 23, N-(cis-3-(2-(((S)-2-amino-4,5,6,7-tetrahydrobenzo[d]thiazol-6-yl)(propyl)amino)-ethyl)-3-hydroxycyclobutyl)-3-(5-methyl-1,2,4-oxadiazol-3-yl)benzamide] | 28,300 | 100 | full D3 agonists; also recorded: full agonist | 19 ± 1.5 | >1 | 100 | 96.6 | 99.2 | 99.0 | 90.0 | 65.5 | 29,800 |
| CCCN(CCC1(O)CC(NC(=O)c2ccc(F)c(Cl)c2)C1)[C@H]1CCc2nc(N)sc2C1 (stereo in doubt) [Compound 18, N-(cis-3-(2-(((S)-2-amino-4,5,6,7-tetrahydrobenzo[d]thiazol-6-yl)(propyl)amino)-ethyl)-3-hydroxycyclobutyl)-3-chloro-4-fluorobenzamide] | 65,581 | 100 | full D3 agonists | 2 ± 0.34 | – | – | – | – | – | – | – | 16,272 |
| CCCN(CCC1(O)CC(NS(=O)(=O)c2ccc(F)c(Cl)c2)C1)[C@H]1CCc2nc(N)sc2C1 (stereo in doubt) [Compound 34, N-(cis-3-(2-(((S)-2-Amino-4,5,6,7-tetrahydrobenzo[d]thiazol-6-yl)(propyl)amino)-ethyl)-3-hydroxycyclobutyl)-3-chloro-4-fluorobenzenesulfonamide] | 18,217 | 100 | full D3 agonists | 26 ± 4.1 | – | – | – | – | – | – | – | 1,052 |

Reference: publication PMC4277207 (ChemMedChem, 2014)
